Measured values as given in ChEMBL document CHEMBL1143909, “Novel cholesterol biosynthesis inhibitors targeting human lanosterol 14alpha-demethylase (CYP51)” (Bioorg Med Chem, 2008).
Active and inactive are the calls of the source. No cut-off for these calls is given here.

Key:
[1] = biological target: T1, Lanosterol 14-alpha demethylase (Homo sapiens, UniProt Q16850); test: Binding affinity to human His-tagged CYP51 expressed in Escherichia coli
T1 sequence (Q16850 whole entry): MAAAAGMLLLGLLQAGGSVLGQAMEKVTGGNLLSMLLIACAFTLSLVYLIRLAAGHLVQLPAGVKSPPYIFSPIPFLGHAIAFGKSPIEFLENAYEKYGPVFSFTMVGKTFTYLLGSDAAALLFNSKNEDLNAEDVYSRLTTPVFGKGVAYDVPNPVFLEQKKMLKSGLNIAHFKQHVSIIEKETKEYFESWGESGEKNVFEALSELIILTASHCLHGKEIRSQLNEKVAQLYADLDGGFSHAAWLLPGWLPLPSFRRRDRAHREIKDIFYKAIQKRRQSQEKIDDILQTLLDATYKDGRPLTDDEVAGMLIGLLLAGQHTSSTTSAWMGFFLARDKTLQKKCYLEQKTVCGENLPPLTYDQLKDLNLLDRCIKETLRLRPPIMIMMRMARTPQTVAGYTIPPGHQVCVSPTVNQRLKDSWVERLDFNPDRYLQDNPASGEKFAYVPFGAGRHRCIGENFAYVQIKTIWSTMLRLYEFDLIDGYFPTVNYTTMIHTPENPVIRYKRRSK
How it was run: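 Purified His-tagged human CYP51 titrated with inhibitor at room temperature in 50 mM phosphate, 100 mM NaCl, 0.1 mM EDTA, 10% glycerol. Difference spectra recorded 350-500 nm; A412–A432 plotted against inhibitor concentration. Enzyme 0.5 or 2 µM, titration ranges 0.25-400 µM depending on compound. Apparent Kd from hyperbolic nonlinear fit of free inhibitor; three repeats per compound.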

HepG2 = test: Ex vivo inhibition of CYP51 mediated cholesterol biosynthesis in human HepG2 cells assessed as increase in lanosterol accumulation at 10 uM relative to control
[2] = biological target: T2, Delta(14)-sterol reductase TM7SF2 (Homo sapiens) (UniProt O76062); test: Inhibition of Delta-(14)-sterol reductase in human HepG2 cells assessed as accumulation of FF-MAS; type: cell-based
T2 sequence (whole entry): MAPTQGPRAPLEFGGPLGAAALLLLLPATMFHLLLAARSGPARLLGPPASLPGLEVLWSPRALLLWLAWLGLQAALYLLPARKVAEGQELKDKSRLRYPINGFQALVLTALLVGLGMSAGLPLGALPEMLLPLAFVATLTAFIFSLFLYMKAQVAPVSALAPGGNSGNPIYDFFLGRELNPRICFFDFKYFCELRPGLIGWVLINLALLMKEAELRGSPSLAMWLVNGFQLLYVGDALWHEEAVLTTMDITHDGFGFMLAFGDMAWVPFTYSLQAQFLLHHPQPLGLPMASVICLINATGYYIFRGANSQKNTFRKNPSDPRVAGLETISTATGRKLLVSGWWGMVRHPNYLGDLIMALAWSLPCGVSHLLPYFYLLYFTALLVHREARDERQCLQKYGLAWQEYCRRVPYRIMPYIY
How it was run: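 HepG2 cells grown 24 h at 37 °C, 5% CO2 in DMEM high with 5% calf serum, then 10 µM compound for 24 h. Fresh medium with [3H]acetate (40 µCi/ml) for 4 h. Sterols extracted from homogenate with ergosterol internal standard, separated by reversed-phase HPLC (100% acetonitrile, 40 °C) with radioactivity detection. Read as ratios to untreated cells: two experiments × two replicas, mean of 8 ratios ± SD.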

SMILES | Kd [1] [µM] | Activity [2] | Activity (HepG2)
Br.CCCN(CCc1ccc(Cl)c(Cl)c1)CC(O)c1cc(C)ccn1 (centres undefined) | > 1000 |  | 1.2
Br.CCCN(CCc1ccc2ccccc2c1)CC(O)c1cccnc1 (centres undefined) | 0.34 |  | 5
Br.CCCN(CCc1ccc(OC)c(OC)c1)CC(O)c1cccnc1 (centres undefined) | 29.2 |  | 1.8
CC(=O)N1CCN(c2ccc(OC[C@H]3CO[C@](Cn4ccnc4)(c4ccc(Cl)cc4Cl)O3)cc2)CC1 [KETOCONAZOLE] | 0.11 |  | 

Further lines, with some results ahead:

Kd [1] [µM] | Activity [2] | SMILES | Activity (HepG2)
0.4 |  | Br.CCCN(CCc1ccc(Cl)c(Cl)c1)CC(O)c1cccnc1 (centres undefined) | 6
27 |  | Br.CCCN(CCc1ccc(F)c(F)c1)CC(O)c1cccnc1 (centres undefined) | 1.9
 | Active | CCCN(CCc1cccnc1)CCc1cccc(F)c1 | 
260 |  | Br.CCCN(CCc1cccnc1)CC(O)c1cccnc1 (centres undefined) | 1
